# Data from ChEMBL document CHEMBL5696442, “Discovery of type II inhibitors of TGFβ-activated kinase 1 (TAK1) and mitogen-activated protein kinase kinase kinase kinase 2 (MAP4K2)” (J Med Chem, 2015).
# Columns and labels:
# [1] = biological target: STE20-like serine/threonine-protein kinase (Homo sapiens) (UniProt Q9H2G2); assay: Inhibition of SLK Lys2 labeling site harbouring DLKAGNILFTLDGDIKLADFGVSAK in human Huh-7 cell lysate at 1 uM by KiNativ Profiling analysis relative to control; type: subcellular
# [2] = biological target: Cyclin-dependent kinase 10 (Homo sapiens) (UniProt Q15131); assay: Inhibition of CDK10 Lys2 labeling site in human Huh-7 cells at 1 uM by KiNativ Profiling analysis relative to control; type: cell-based
# [3] = biological target: T1, Mitogen-activated protein kinase kinase kinase 3 (Homo sapiens) (UniProt Q99759); assay: Inhibition of MAP3K3 Lys2 labeling site in human Huh-7 cell lysate at 1 uM by KiNativ Profiling analysis relative to control; type: subcellular
# T1 sequence (whole entry): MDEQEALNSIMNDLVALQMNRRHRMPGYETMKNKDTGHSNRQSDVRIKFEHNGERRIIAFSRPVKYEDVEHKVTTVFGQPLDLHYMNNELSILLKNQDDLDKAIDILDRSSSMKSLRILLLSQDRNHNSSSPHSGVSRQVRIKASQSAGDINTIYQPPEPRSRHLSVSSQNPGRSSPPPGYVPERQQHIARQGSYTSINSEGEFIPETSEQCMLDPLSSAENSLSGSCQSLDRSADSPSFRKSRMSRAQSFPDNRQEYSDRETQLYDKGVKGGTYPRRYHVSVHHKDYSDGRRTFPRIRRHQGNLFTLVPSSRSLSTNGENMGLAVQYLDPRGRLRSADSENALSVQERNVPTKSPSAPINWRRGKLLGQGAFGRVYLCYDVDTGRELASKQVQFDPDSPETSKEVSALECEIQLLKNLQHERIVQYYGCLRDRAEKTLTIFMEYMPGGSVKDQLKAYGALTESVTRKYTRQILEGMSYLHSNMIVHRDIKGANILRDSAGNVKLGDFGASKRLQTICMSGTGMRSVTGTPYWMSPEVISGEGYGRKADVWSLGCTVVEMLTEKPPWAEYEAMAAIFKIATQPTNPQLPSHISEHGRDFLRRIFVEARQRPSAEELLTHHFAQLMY
# [4] = biological target: Microtubule-associated serine/threonine-protein kinase 3 (Homo sapiens) (UniProt O60307); assay: Inhibition of MAST3 Lys2 labeling site in human A-375 cells at 0.5 uM by KiNativ Profiling analysis relative to control; type: cell-based
# [5] = Inhibition of KHS1 Lys2 labeling site in human A-375 cells at 0.05 uM by KiNativ Profiling analysis relative to control; details: condition cancer
# [6] = biological target: T2, Serine/threonine-protein kinase Sgk3 (Homo sapiens) (UniProt Q96BR1); assay: Inhibition of SGK3 Lys1 labeling site in human A-375 cells at 0.5 uM by KiNativ Profiling analysis relative to control; type: cell-based
# T2 sequence (whole entry): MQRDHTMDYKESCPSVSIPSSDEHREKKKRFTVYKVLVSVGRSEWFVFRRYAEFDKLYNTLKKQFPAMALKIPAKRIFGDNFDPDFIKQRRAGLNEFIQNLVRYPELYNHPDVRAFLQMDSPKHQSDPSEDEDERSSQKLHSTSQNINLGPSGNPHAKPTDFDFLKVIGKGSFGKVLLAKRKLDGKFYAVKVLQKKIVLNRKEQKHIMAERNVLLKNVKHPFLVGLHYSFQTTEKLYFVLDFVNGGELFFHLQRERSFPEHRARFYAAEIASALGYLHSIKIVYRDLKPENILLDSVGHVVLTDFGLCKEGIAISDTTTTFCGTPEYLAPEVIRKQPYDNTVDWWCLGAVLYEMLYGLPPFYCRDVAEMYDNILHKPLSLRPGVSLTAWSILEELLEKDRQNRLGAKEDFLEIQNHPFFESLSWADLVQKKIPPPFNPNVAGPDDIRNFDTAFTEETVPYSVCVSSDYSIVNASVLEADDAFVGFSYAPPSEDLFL
# [7] = biological target: Angiopoietin-1 receptor (Homo sapiens) (UniProt Q02763); assay: Inhibition of TIE2 (unknown origin) at 1 uM by Ambit Kinomescan binding assay relative to control
# [8] = biological target: Ribosomal protein S6 kinase alpha-3 (Homo sapiens) (UniProt P51812); assay: Inhibition of RSK2 domain1 ACT labeling site in human A-375 cells at 5 uM by KiNativ Profiling analysis relative to control; type: cell-based
# How it was run: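 Live A375 melanoma cells treated with compound at 5 or 0.5 μM, then lysed. Lysate kinases were labeled with a lysine-reactive ATP or ADP-biotin probe. Inhibition was read as protection of labeling sites from the probe.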
# [9] = biological target: 5'-AMP-activated protein kinase catalytic subunit alpha-1 (Homo sapiens) (UniProt Q13131); assay: Inhibition of AMPK-alpha1 (unknown origin) at 1 uM by Ambit Kinomescan binding assay relative to control
# [10] = biological target: T3, Phosphatidylinositol 4,5-bisphosphate 3-kinase catalytic subunit delta isoform (Homo sapiens) (UniProt O00329); assay: Inhibition of PIK3CD ATP labeling site in human A-375 cells at 5 uM by KiNativ Profiling analysis relative to control; type: cell-based
# T3 sequence (whole entry): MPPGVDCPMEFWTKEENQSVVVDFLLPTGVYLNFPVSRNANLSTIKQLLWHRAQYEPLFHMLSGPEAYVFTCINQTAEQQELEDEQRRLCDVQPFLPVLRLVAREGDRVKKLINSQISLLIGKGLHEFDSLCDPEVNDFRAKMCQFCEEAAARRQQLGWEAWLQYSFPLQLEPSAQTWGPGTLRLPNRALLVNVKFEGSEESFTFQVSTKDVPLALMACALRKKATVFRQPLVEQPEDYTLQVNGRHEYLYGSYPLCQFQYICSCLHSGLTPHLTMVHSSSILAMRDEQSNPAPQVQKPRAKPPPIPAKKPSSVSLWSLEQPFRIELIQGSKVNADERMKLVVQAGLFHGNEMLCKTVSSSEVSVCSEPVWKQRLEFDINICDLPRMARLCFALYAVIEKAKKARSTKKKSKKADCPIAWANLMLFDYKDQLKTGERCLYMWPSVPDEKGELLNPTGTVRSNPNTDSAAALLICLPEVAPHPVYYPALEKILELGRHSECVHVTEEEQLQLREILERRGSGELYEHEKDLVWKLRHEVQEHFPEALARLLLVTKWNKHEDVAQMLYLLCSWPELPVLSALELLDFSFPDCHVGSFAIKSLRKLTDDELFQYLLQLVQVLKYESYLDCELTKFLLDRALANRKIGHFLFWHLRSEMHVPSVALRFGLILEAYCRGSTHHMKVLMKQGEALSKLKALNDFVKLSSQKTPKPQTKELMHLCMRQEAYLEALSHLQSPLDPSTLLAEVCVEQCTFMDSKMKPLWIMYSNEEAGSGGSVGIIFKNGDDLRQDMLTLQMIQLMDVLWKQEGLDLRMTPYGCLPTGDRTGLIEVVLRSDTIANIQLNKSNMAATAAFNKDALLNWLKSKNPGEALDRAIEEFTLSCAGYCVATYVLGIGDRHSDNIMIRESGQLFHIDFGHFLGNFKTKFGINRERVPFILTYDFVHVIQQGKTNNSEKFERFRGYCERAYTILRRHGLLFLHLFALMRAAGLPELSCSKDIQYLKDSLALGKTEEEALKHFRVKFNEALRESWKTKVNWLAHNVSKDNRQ
# Chain of Ribosomal protein S6 kinase alpha-3 (Homo sapiens) (P51812 whole entry, the tested form may be a part): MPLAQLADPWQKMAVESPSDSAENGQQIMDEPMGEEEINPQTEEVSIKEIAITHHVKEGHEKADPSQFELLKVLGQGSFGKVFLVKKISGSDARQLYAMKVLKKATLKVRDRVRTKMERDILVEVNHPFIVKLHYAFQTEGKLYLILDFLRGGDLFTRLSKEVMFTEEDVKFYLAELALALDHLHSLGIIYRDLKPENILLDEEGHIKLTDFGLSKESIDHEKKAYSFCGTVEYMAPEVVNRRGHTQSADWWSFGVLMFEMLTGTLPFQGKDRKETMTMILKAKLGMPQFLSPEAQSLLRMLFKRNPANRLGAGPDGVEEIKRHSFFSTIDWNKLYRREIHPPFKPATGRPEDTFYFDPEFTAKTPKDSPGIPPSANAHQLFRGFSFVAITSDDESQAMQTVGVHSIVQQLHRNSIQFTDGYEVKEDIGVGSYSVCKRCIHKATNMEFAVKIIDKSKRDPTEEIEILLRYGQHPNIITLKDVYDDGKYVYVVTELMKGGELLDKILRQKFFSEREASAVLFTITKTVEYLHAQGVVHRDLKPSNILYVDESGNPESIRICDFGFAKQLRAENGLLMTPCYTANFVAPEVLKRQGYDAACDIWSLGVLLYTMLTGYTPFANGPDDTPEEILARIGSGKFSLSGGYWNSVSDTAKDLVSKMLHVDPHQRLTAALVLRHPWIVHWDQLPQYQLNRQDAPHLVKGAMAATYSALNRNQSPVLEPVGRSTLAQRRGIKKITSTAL
# Chain of 5'-AMP-activated protein kinase catalytic subunit alpha-1 (Homo sapiens) (Q13131 whole entry, looked up, canonical isoform): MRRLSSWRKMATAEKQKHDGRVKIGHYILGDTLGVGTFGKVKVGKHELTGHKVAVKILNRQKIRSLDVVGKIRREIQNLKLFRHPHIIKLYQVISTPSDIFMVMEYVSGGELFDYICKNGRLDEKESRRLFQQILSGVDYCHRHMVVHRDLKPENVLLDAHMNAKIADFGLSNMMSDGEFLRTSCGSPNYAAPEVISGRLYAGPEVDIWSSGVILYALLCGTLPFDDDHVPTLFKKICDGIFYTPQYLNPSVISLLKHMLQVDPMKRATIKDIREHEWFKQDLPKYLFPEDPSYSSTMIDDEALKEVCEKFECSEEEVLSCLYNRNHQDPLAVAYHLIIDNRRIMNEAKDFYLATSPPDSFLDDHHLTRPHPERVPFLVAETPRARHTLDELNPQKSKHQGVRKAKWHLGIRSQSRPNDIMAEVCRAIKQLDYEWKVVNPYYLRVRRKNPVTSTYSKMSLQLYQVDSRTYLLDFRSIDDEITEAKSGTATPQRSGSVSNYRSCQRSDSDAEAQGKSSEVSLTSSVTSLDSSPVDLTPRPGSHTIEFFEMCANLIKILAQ
# Chain of STE20-like serine/threonine-protein kinase (Homo sapiens) (Q9H2G2 whole entry, looked up): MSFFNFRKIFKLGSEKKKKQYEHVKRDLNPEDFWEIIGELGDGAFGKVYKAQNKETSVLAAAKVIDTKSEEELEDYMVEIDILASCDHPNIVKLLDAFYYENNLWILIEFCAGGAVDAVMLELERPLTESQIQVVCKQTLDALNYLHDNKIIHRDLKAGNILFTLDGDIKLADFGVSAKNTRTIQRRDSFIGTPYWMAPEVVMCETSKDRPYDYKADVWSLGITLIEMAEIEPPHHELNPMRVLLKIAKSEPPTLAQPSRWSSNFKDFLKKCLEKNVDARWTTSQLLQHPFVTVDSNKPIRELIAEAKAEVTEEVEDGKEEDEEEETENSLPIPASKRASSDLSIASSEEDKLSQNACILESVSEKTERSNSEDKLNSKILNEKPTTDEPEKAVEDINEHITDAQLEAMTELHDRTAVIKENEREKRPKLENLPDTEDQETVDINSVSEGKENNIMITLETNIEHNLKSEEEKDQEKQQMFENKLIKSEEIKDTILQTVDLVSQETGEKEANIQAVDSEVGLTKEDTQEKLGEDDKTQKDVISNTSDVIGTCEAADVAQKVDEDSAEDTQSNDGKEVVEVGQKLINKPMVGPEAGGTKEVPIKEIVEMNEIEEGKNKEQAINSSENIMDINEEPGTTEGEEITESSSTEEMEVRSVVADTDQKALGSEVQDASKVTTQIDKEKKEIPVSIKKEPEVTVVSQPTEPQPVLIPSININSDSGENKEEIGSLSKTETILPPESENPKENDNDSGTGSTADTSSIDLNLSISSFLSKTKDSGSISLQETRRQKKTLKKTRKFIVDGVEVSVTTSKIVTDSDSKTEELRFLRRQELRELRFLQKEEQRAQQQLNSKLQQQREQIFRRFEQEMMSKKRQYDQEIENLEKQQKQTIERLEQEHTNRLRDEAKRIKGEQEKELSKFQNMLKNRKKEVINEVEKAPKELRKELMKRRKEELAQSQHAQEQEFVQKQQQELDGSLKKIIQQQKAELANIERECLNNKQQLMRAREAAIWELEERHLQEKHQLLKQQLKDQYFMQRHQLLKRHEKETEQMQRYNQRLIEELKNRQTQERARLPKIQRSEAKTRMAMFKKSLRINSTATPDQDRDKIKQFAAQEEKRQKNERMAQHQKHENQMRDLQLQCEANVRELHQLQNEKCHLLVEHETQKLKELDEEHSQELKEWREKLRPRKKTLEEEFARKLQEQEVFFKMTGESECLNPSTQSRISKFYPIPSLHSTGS
# Chain of Angiopoietin-1 receptor (Homo sapiens) (Q02763 whole entry, the tested form may be a part): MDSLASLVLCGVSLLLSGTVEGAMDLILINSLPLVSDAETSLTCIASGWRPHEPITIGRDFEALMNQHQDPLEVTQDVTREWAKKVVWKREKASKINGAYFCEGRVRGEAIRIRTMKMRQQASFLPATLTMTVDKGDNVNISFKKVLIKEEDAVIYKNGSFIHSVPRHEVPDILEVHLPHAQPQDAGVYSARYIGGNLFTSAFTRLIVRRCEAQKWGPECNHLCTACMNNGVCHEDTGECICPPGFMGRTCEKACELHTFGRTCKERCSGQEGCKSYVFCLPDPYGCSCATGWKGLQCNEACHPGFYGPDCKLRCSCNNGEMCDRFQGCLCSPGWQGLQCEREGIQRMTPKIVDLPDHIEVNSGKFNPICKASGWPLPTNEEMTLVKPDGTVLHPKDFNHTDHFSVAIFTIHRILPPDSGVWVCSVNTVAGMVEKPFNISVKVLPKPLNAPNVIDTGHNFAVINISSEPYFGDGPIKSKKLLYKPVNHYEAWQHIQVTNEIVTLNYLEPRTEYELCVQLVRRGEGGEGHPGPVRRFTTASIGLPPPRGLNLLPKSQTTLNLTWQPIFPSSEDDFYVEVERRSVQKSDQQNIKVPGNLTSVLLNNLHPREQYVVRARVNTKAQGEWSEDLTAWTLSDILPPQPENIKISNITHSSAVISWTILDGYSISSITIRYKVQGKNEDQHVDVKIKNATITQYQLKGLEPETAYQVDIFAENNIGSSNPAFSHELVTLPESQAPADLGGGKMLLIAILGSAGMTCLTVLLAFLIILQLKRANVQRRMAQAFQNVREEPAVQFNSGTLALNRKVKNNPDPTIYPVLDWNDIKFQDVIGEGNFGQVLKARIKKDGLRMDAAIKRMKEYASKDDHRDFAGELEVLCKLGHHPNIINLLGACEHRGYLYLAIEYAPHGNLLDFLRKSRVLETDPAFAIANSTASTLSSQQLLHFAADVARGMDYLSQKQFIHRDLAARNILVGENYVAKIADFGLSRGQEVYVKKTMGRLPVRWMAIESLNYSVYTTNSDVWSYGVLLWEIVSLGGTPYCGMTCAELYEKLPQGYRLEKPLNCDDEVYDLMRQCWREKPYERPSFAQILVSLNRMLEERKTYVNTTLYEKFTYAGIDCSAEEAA
# Chain of Microtubule-associated serine/threonine-protein kinase 3 (Homo sapiens) (O60307 whole entry): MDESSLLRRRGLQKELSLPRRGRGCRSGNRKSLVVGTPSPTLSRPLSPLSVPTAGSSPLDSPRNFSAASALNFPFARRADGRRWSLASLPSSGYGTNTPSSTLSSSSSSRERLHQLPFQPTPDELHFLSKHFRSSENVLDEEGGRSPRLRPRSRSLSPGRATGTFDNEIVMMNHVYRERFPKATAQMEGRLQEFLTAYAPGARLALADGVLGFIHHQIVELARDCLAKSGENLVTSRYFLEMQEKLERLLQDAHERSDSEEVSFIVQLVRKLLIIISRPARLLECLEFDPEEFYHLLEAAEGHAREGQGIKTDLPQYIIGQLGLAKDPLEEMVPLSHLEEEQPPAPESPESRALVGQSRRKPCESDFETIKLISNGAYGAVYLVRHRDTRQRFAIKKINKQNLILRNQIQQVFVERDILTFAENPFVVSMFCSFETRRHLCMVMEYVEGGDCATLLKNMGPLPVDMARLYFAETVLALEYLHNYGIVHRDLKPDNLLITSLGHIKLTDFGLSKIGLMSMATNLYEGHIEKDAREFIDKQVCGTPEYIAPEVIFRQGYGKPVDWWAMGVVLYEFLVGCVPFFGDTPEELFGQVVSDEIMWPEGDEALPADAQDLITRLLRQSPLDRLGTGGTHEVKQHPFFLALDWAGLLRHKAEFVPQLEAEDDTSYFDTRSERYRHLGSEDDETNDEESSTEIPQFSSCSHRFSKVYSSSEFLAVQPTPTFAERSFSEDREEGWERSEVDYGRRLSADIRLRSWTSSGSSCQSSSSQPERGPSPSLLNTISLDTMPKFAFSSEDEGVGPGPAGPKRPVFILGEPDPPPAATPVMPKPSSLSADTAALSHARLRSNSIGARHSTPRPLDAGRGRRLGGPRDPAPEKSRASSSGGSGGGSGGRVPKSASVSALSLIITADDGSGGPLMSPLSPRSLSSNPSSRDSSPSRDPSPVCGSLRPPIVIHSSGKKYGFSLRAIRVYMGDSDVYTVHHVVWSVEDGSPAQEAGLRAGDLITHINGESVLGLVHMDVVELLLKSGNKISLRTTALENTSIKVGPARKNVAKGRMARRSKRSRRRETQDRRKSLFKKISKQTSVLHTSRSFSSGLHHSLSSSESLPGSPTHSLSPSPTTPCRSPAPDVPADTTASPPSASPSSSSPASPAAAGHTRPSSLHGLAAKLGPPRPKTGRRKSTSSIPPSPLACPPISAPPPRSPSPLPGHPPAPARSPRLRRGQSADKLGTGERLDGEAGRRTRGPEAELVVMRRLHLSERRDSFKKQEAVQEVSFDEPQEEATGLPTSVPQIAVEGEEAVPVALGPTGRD
smiles,measurement,setting,value
CNc1cc(Oc2cc(C(=O)Nc3cc(N4CCN(C)CC4)cc(C(F)(F)F)c3)ccc2C)ncn1,inhibition,[1],30.2%
same,inhibition,[2],59.3%
same,inhibition,[3],1.9%
CCN1CCN(Cc2ccc(NC(=O)c3ccc(C)c(Oc4ccnc5[nH]ccc45)c3)cc2C(F)(F)F)CC1,inhibition,[4],2.5%
same,inhibition at 0.05 µM,[5],-15.4%
same,inhibition,[6],-9.6%
CCN1CCN(Cc2ccc(NC(=O)c3ccc(C)c(/C=C/c4cnc5[nH]ccc5c4OC)c3)cc2C(F)(F)F)CC1,inhibition,[7],0%
same,inhibition,[8],17.8%
same,inhibition,[9],25%
same,inhibition,[10],21.3%
